Data as given in ChEMBL document CHEMBL1145811, “Synthesis and antibacterial activity of a novel series of acylides: 3-O-(3-pyridyl)acetylerythromycin A derivatives” (J Med Chem, 2003).
≈ marks a conversion by molar mass, not a printed value.

Key:
Staphylococcus aureus [1] = experiment: In vitro minimum inhibitory concentration for antibacterial activity against Staphylococcus aureus SR138 (constitutively MLSb-resistant strain encoded by the erm(A) gene); assay type: functional
Summary of the method: (§1)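 Agar dilution MIC determined by the Japan Society of Chemotherapy standard method for aerobic bacteria.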

Streptococcus pneumoniae [2] = experiment: In vitro minimum inhibitory concentration for antibacterial activity against Streptococcus pneumoniae 210 (efflux-resistant strain encoded by the mef(A) gene); assay type: functional; summary of the method: as §1
Streptococcus pneumoniae [3] = experiment: In vitro minimum inhibitory concentration for antibacterial activity against erythromycin susceptible strain Streptococcus pneumoniae IID553; assay type: functional
Staphylococcus aureus [4] = experiment: In vitro minimum inhibitory concentration for antibacterial activity against erythromycin susceptible strain Staphylococcus aureus Smith; assay type: functional
Staphylococcus aureus [5] = experiment: In vitro minimum inhibitory concentration for antibacterial activity against Staphylococcus aureus B1 (inducibly MLSb-resistant strain encoded by the erm(C) gene); assay type: functional; summary of the method: as §1
Haemophilus influenzae [6] = experiment: In vitro minimum inhibitory concentration for antibacterial activity against Haemophilus influenzae ATCC 43095 (ampicillin-susceptible strain that does not produce beta-lactamase); assay type: functional; summary of the method: as §1
Streptococcus pneumoniae [7] = experiment: In vitro minimum inhibitory concentration for antibacterial activity against erythromycin-susceptible strain Streptococcus pneumoniae IID553; assay type: functional
Summary of the method: (§2)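 MIC by agar dilution following the Japan Society of Chemotherapy standard method for aerobic bacteria. S. aureus 209P-JC and S. pneumoniae IID553 are erythromycin-susceptible strains.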

Staphylococcus aureus [8] = experiment: In vitro minimum inhibitory concentration for antibacterial activity against erythromycin-susceptible strain Staphylococcus aureus […]; assay type: functional; summary of the method: as §2
Haemophilus influenzae [9] = experiment: In vitro minimum inhibitory concentration for antibacterial activity against Haemophilus influenzae ATCC 33533 (ampicillin-resistant strain that produces beta-lactamase); assay type: functional; summary of the method: as §1
Streptococcus pneumoniae [10] = experiment: In vitro minimum inhibitory concentration for antibacterial activity against Streptococcus pneumoniae 211 (MLSb-resistant strain encoded by the erm(B) gene); assay type: functional; summary of the method: as §1
Mus musculus [11] = experiment: Effective dose in vivo, in mouse inoculated intraperitoneally with 5.80*10e7 CFU of erythromycin susceptible strain Staphylococcus aureus Smith; assay type: functional; settings: ip
Summary of the method: (§3)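 Mouse protection test: mice were infected intraperitoneally with erythromycin-susceptible S. aureus Smith or S. pneumoniae IID553. Compounds were given orally 1 h after inoculation.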

Mus musculus [12] = experiment: Effective dose in vivo, in mouse inoculated intraperitoneally with 1.47*10e3 CFU of erythromycin susceptible strain Streptococcus pneumoniae IID553; assay type: functional; settings: ip; summary of the method: as §3
[13] = Maximum concentration in the serum of mice following a single oral dose of 10 mg/kg (data represent mean in 3 mice); assay type: ADME, organism-based; design: dose 10 mg/kg, route oral; settings: mouse
Summary of the method: (§4)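 Mice received a single 10 mg/kg oral dose. Serum and lung were sampled for drug levels. Cmax is in µg/mL and AUC over 0–8 h is in µg·h/mL. Values are the mean of three mice.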

Mus musculus [14] = experiment: Survival rate of mouse inoculated intraperitoneally with 5.05*10e7 CFU of erythromycin-susceptible strain Streptococcus pneumoniae IID553 after treatment with 0.3 mg of compound; assay type: functional
Summary of the method: (§5)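 Mouse protection test: mice were infected intraperitoneally with 5.05 × 10^7 CFU/mouse, then given the macrolide orally 1 h after inoculation. Survival was recorded as the read-out.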

Mus musculus [15] = experiment: Survival rate of mouse inoculated intraperitoneally with 5.05*10e7 CFU of erythromycin-susceptible strain Streptococcus pneumoniae IID553 after treatment with 3 mg of compound; assay type: functional; summary of the method: as §5
[16] = Area under the curve was determined for the compound from the lung of mice following a single oral dose of 10 mg/kg (data represent mean in 3 mice); assay type: ADME, organism-based; design: dose 10 mg/kg, route oral; settings: mouse, read-out: AUC 0-8; summary of the method: as §4
[17] = Maximum concentration in the lung of mice following a single oral dose of 10 mg/kg (data represent mean in 3 mice); assay type: ADME, organism-based; design: dose 10 mg/kg, route oral; settings: mouse; summary of the method: as §4
[18] = Area under the curve was determined for the compound from the serum of mice following a single oral dose of 10 mg/kg (data represent mean in 3 mice); assay type: ADME, organism-based; design: dose 10 mg/kg, route oral; settings: mouse, read-out: AUC 0-8; summary of the method: as §4
Mus musculus [19] = experiment: Effective dose in vivo, in mouse inoculated intraperitoneally with 7.05*10e2 CFU of erythromycin susceptible strain Streptococcus pneumoniae IID553; assay type: functional; settings: ip; summary of the method: as §3
Mus musculus [20] = experiment: Effective dose in vivo, in mouse inoculated intraperitoneally with 5.09*10e7 CFU of erythromycin susceptible strain Staphylococcus aureus Smith; assay type: functional; settings: ip; summary of the method: as §3

With `CC[C@H]1OC(=O)[C@H](C)[C@@H](OC(=O)Cc2cccnc2)[C@H](C)[C@@H](OC2O[C@H](C)C[C@H](N(C)C)[C@H]2O)[C@@](C)(OC)C[C@@H](C)C(=O)[C@H](C)[C@H]2OC(=O)O[C@@]21C` (some centres undefined) the MIC (Staphylococcus aureus [1]) was greater than 100 µg/mL, the MIC (Streptococcus pneumoniae [2]) was 0.2 µg/mL (≈ 0.272 µM) and the MIC (Streptococcus pneumoniae [3]) was 0.05 µg/mL (≈ 0.068 µM). The MIC (Staphylococcus aureus [4]) was 0.2 µg/mL (≈ 0.272 µM), the MIC (Staphylococcus aureus [5]) was 0.39 µg/mL (≈ 0.531 µM) and the MIC (Haemophilus influenzae [6]) was 3.13 µg/mL (≈ 4.26 µM). For the same compound, the MIC (Streptococcus pneumoniae [7]) was 0.05 µg/mL (≈ 0.068 µM), the MIC (Staphylococcus aureus [8]) was 0.2 µg/mL (≈ 0.272 µM) and the MIC (Haemophilus influenzae [9]) was 3.13 µg/mL (≈ 4.26 µM). It also gave an MIC (Streptococcus pneumoniae [10]) greater than 100 µg/mL, an ED50 (Mus musculus [11]) of 17.5 mg/kg and an ED50 (Mus musculus [12]) of 51.1 mg/kg.
For `CC[C@H]1OC(=O)[C@H](C)[C@@H](OC(=O)Cc2cccnc2)[C@H](C)[C@@H](OC2O[C@H](C)C[C@H](N(C)C)[C@H]2O)[C@@](C)(OC)C[C@@H](C)C(=O)[C@H](C)[C@H]2NC(=O)O[C@@]21C` (some centres undefined), the MIC (Staphylococcus aureus [1]) was greater than 100 µg/mL, the MIC (Streptococcus pneumoniae [2]) was 0.1 µg/mL (≈ 0.136 µM) and the MIC (Streptococcus pneumoniae [3]) was 0.05 µg/mL (≈ 0.0681 µM). For the same compound, the MIC (Staphylococcus aureus [4]) was 0.2 µg/mL (≈ 0.273 µM), the MIC (Staphylococcus aureus [5]) was 0.39 µg/mL (≈ 0.531 µM) and the MIC (Haemophilus influenzae [6]) was 3.13 µg/mL (≈ 4.26 µM). It also gave an MIC (Streptococcus pneumoniae [7]) of 0.05 µg/mL (≈ 0.0681 µM), an MIC (Staphylococcus aureus [8]) of 0.05 µg/mL (≈ 0.0681 µM) and an MIC (Haemophilus influenzae [9]) of 3.13 µg/mL (≈ 4.26 µM). It also gave an MIC (Streptococcus pneumoniae [10]) greater than 100 µg/mL, an ED50 (Mus musculus [11]) of 6.99 mg/kg and an ED50 (Mus musculus [12]) of 17.5 mg/kg.
In the case of `CC[C@H]1OC(=O)[C@H](C)[C@@H](OC(=O)Cc2cccnc2)[C@H](C)[C@@H](OC2O[C@H](C)C[C@H](N(C)C)[C@H]2O)[C@@]2(C)C[C@@H](C)[C@H](OC(=O)O2)[C@H](C)[C@H]2OC(=O)O[C@@]21C` (some centres undefined), the MIC (Staphylococcus aureus [1]) is reported as greater than 100 µg/mL, the Cmax [13] is reported as 120 ng/mL and the Survival rate (Mus musculus [14]) is reported as 30%. It also gave an MIC (Streptococcus pneumoniae [2]) of 0.1 µg/mL (≈ 0.134 µM), an MIC (Staphylococcus aureus [5]) of 0.2 µg/mL (≈ 0.267 µM) and an MIC (Haemophilus influenzae [6]) of 0.78 µg/mL (≈ 1.04 µM). The MIC (Streptococcus pneumoniae [7]) was 0.025 µg/mL (≈ 0.0334 µM), the MIC (Staphylococcus aureus [8]) was 0.1 µg/mL (≈ 0.134 µM) and the Survival rate (Mus musculus [15]) was 90%. For the same compound, the MIC (Haemophilus influenzae [9]) was 0.78 µg/mL (≈ 1.04 µM), the AUC [16] was 2460 ng·h/mL and the MIC (Streptococcus pneumoniae [10]) was 100 µg/mL (≈ 134 µM). For the same compound, the Cmax [17] was 1350 ng/mL and the AUC [18] was 230 ng·h/mL.
With `CC[C@H]1OC(=O)[C@H](C)[C@@H](O[C@H]2C[C@@](C)(OC)[C@@H](O)[C@H](C)O2)[C@H](C)[C@@H](O[C@@H]2O[C@H](C)C[C@H](N(C)C)[C@H]2O)[C@](C)(O)C[C@@H](C)CN(C)[C@H](C)[C@@H](O)[C@]1(C)O` [AZITHROMYCIN] the MIC (Staphylococcus aureus [1]) was greater than 100 µg/mL, the ED50 (Mus musculus [19]) was 13.9 mg/kg and the Survival rate (Mus musculus [14]) was 50%. The MIC (Streptococcus pneumoniae [2]) was 0.78 µg/mL (≈ 1.04 µM), the MIC (Streptococcus pneumoniae [3]) was 0.1 µg/mL (≈ 0.134 µM) and the MIC (Staphylococcus aureus [4]) was 0.78 µg/mL (≈ 1.04 µM). It also gave an MIC (Staphylococcus aureus [5]) greater than 100 µg/mL, an MIC (Haemophilus influenzae [6]) of 1.56 µg/mL (≈ 2.08 µM) and an MIC (Streptococcus pneumoniae [7]) of 0.1 µg/mL (≈ 0.134 µM). The MIC (Staphylococcus aureus [8]) was 0.39 µg/mL (≈ 0.521 µM), the Survival rate (Mus musculus [15]) was 100% and the MIC (Haemophilus influenzae [9]) was 1.56 µg/mL (≈ 2.08 µM). The ED50 (Mus musculus [20]) was 15.7 mg/kg and the MIC (Streptococcus pneumoniae [10]) was greater than 100 µg/mL.
Compound `CC[C@H]1OC(=O)[C@H](C)[C@@H](O[C@H]2C[C@@](C)(OC)[C@@H](O)[C@H](C)O2)[C@H](C)[C@@H](O[C@@H]2O[C@H](C)C[C@H](N(C)C)[C@H]2O)[C@](C)(OC)C[C@@H](C)C(=O)[C@H](C)[C@@H](O)[C@]1(C)O` [CLARITHROMYCIN] has an MIC (Staphylococcus aureus [1]) greater than 100 µg/mL, a Cmax [13] of 1210 ng/mL and a Survival rate (Mus musculus [14]) of 50%. It also gave an MIC (Streptococcus pneumoniae [2]) of 0.78 µg/mL (≈ 1.04 µM), an MIC (Streptococcus pneumoniae [3]) of 0.025 µg/mL (≈ 0.0334 µM) and an MIC (Staphylococcus aureus [4]) of 0.2 µg/mL (≈ 0.267 µM). For the same compound, the MIC (Staphylococcus aureus [5]) was greater than 100 µg/mL, the MIC (Haemophilus influenzae [6]) was 6.25 µg/mL (≈ 8.36 µM) and the MIC (Streptococcus pneumoniae [7]) was 0.05 µg/mL (≈ 0.0668 µM). The MIC (Staphylococcus aureus [8]) was 0.1 µg/mL (≈ 0.134 µM), the Survival rate (Mus musculus [15]) was 100% and the MIC (Haemophilus influenzae [9]) was 3.13 µg/mL (≈ 4.18 µM). For the same compound, the AUC [16] was 30400 ng·h/mL, the MIC (Streptococcus pneumoniae [10]) was greater than 100 µg/mL and the Cmax [17] was 14100 ng/mL. For the same compound, the AUC [18] was 1310 ng·h/mL, the ED50 (Mus musculus [11]) was 7.6 mg/kg and the ED50 (Mus musculus [12]) was 13.5 mg/kg.
For `CC[C@H]1OC(=O)[C@H](C)[C@@H](O[C@H]2C[C@@](C)(OC)[C@@H](O)[C@H](C)O2)[C@H](C)[C@@H](O[C@@H]2O[C@H](C)C[C@H](N(C)C)[C@H]2O)[C@](C)(O)C[C@@H](C)C(=O)[C@H](C)[C@@H](O)[C@]1(C)O` [ERYTHROMYCIN], the ED50 (Mus musculus [19]) was 111 mg/kg, the MIC (Streptococcus pneumoniae [3]) was 0.1 µg/mL (≈ 0.136 µM) and the MIC (Staphylococcus aureus [4]) was 0.2 µg/mL (≈ 0.273 µM). It also gave an ED50 (Mus musculus [20]) of 56.6 mg/kg.
